For one assay, the species on record is Homo sapiens. The assay can be described thus: Selectivity ratio IC50 for inhibition of human CYP1B1 expressed in HEK293 cells toIC50 for Inhibition of CYP1A1 expressed in HEK293 cells. In kind it is cell-based.
Assay [1] relates to MCF7. The assay can be described thus: Induction of cellular senescence in human MCF7 cells over expressing CYP1A assessed as increase in beta-gal-positive cells at 2 times of EC50 concentration incubated for 96 hrs by microscopic assay relative to control. Format: functional. In a few lines: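 MCF7-1A1 cells were seeded at 25,000 per well and stabilised for 24 h, then treated for 96 h. Cells were fixed for 10 min at room temperature and stained for β-galactosidase at 37 °C without CO2 for 48 h. The percentage of blue-stained cells was counted by phase-contrast microscopy against untreated cultures.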

Assay [2] deals with MCF7. The assay can be described thus: Induction of cell cycle arrest in human MCF7 over expressing CYP1A cells assessed as accumulation at G2/M phase incubated for 24 hrs by PI staining based flow cytometric analysis (reference value: 22.6%). Format: functional. On the technique in general: A flow cytometer gives signals particle by particle.
Assay [3] relates to MCF7. The assay can be described thus: Induction of cell cycle arrest in human MCF7 over expressing CYP1A cells assessed as accumulation at S phase incubated for 24 hrs by PI staining based flow cytometric analysis (reference value: 20.1%). Format: functional.
For assay [4], the system named is MCF7. The assay can be described thus: Antiproliferative activity against human MCF-7 cells overexpressing CYP1A1 assessed as reduction in cell viability. Format: functional, cell-based. In a few lines: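 MCF-7 cells transfected with pcDNA3.1/CYP1A1 and selected in G418 (1 mg/mL, then […]) to give the stable MCF7-1A1 line. CYP1A1 expression was confirmed by Western blot and 7-ethoxyresorufin enzyme assay. The line was subcloned repeatedly. The reported value is the EC50 for inhibition of proliferation.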

For another assay, the target named is Cytochrome P450 2D6 (Homo sapiens, UniProt P10635). Kind of assay: Inhibition of human CYP2D6 expressed in Sacchrosomes using 7-ethoxy-methyloxy-3-cyanocoumarin as substrate by fluorescence based assay. In kind it is ADME.
In a further assay the target is Cytochrome P450 2C19 (Homo sapiens, UniProt P33261). Kind of assay: Inhibition of human CYP2C19 expressed in Sacchrosomes using 3-cyano-7-ethoxycoumarin as substrate by fluorescence based assay. In kind it is ADME.
In another assay the target is T1, Cytochrome P450 2C8 (Homo sapiens, UniProt P10632).
T1 sequence (P10632 whole entry): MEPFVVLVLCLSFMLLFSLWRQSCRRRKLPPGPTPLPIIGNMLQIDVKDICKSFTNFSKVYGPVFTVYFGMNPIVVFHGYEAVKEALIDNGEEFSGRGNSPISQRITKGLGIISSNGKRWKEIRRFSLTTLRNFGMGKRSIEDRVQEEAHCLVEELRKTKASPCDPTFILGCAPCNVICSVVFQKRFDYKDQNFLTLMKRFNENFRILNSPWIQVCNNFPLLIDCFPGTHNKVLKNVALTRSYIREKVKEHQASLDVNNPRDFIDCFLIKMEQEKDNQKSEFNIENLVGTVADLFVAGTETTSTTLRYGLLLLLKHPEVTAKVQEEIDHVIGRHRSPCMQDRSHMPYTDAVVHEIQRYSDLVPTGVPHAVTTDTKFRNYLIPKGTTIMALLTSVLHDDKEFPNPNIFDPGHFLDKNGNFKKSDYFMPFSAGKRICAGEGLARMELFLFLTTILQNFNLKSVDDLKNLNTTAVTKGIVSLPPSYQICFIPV
Kind of assay: Inhibition of human CYP2C8 expressed in Sacchrosomes by fluorescence based assay. Format: ADME.

In the next assay the target is T2, Cytochrome P450 2A6 (Homo sapiens, UniProt P11509).
T2 sequence (P11509 whole entry): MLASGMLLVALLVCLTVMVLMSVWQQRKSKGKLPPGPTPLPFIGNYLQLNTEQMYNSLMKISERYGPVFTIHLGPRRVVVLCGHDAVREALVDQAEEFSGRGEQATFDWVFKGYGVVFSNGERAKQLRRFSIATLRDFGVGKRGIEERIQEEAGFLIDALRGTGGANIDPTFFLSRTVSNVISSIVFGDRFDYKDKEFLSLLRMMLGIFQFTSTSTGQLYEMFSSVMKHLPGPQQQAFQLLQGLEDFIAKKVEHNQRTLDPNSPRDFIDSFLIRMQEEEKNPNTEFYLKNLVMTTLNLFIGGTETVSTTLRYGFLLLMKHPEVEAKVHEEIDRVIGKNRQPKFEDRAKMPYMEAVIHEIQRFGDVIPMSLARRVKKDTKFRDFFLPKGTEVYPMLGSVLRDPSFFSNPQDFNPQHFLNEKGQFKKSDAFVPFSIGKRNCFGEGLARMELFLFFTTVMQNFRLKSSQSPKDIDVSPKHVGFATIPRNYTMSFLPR
The assay can be described thus: Inhibition of human CYP2A6 expressed in Sacchrosomes by fluorescence based assay. In kind it is ADME.

For the next assay, the target named is T3, Cytochrome P450 1A1 (Homo sapiens, UniProt P04798).
T3 sequence (P04798 whole entry): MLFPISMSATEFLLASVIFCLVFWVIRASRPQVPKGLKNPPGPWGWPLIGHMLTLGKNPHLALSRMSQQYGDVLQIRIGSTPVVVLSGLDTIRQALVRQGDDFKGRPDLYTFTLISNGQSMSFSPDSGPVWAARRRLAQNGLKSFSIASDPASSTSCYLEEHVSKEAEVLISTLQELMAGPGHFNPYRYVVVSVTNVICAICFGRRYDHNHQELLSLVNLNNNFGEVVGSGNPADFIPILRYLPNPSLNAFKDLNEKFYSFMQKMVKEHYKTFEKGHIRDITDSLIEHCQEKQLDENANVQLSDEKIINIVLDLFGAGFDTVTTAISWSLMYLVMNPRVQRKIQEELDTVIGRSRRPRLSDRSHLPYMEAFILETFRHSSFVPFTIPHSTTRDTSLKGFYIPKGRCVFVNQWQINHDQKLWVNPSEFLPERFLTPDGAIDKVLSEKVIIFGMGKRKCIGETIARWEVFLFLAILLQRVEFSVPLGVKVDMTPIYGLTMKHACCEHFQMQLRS
Kind of assay: Inhibition of human CYP1A1 expressed in human HEK293 cells using 7-ethoxyresorufin as substrate preincubated for 30 mins followed by substrate additon and measured after 60 mins by fluorescence based assay. In kind it is cell-based. In a few lines:
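The assay used live recombinant human HEK293 cells grown in suspension, each cell line expressing a single CYP (CYP1A1 or CYP1B1). Percent inhibition was read at 10 μM, and IC50 values were determined. Values are mean ± SD of three independent experiments. Alpha-naphthoflavone served as the reference inhibitor.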

Cytochrome P450 2C19, sequence (P33261 whole entry): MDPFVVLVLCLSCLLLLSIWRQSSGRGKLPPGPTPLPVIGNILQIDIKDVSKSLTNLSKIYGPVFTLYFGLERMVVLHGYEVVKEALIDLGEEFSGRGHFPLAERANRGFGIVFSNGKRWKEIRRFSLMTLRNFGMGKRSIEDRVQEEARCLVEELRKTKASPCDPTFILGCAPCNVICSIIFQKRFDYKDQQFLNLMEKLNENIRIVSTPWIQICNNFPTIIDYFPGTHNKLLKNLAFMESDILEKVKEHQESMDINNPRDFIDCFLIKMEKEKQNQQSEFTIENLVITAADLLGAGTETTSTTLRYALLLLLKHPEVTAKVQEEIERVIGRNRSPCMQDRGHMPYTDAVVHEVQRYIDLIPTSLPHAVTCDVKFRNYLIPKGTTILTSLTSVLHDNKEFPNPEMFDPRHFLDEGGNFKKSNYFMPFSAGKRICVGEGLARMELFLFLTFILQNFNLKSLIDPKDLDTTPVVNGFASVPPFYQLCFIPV
Cytochrome P450 2D6, sequence (P10635 whole entry): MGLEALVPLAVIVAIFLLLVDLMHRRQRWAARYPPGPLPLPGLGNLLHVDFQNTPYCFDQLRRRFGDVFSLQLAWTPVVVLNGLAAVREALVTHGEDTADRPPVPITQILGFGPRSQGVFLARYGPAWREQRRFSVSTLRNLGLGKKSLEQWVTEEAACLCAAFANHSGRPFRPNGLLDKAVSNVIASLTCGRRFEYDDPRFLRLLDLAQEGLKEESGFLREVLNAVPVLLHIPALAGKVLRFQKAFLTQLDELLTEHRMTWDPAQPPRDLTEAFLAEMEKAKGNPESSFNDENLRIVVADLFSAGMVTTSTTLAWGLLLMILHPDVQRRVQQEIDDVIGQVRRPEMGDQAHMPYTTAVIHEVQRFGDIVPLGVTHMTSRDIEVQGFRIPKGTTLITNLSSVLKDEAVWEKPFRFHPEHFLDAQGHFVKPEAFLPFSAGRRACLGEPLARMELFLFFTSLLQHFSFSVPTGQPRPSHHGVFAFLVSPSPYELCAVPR

In general, EC50 refers to the concentration needed to bring the measured effect to its halfway point. By IC50 is commonly meant the concentration that gives 50% inhibition. Read a high IC50 as lower potency. Turning to `O=c1cc(-c2ccccc2)oc2c1ccc1occc12` [LANCEOLATIN B], in the assay listed under Homo sapiens, the Ratio IC50 came to 19.5. Also, the results for the Activity with MCF7 [1], in the assay on MCF7 [2] and in the assay on MCF7 [3] were 60%, 9.2% and 7.1%, respectively. In addition, in the assay with MCF7 [4], the EC50 worked out at 0.7 µM. In addition, the IC50 is greater than 20 µM against Cytochrome P450 2D6; greater than 20 µM against Cytochrome P450 2C19; greater than 20 µM on Cytochrome P450 2C8; greater than 20 µM against Cytochrome P450 2A6; 0.02 µM against Cytochrome P450 1A1.

Take `COc1c(-c2ccc3c(c2)OCO3)oc2c(ccc3occc32)c1=O` [PONGAPIN]: the Ratio IC50 in the assay filed under Homo sapiens is 53. The Activity in the assay on MCF7 [1] is 60%; in the assay with MCF7 [2], 8.3%; in the assay with MCF7 [3] it was 6.7%. In the assay with MCF7 [4], the EC50 is 0.6 µM. The IC50 at Cytochrome P450 2D6 was greater than 20 µM; on Cytochrome P450 2C19, greater than 20 µM; against Cytochrome P450 2C8 it was greater than 20 µM; on Cytochrome P450 2A6, greater than 20 µM; on Cytochrome P450 1A1, 0.02 µM.

The values are drawn from ChEMBL document CHEMBL4673221, “Furanoflavones pongapin and lanceolatin B blocks the cell cycle and induce senescence in CYP1A1-overexpressing breast cancer cells” (Bioorg Med Chem, 2018).
